We go through 26 compounds from ChEMBL document CHEMBL1125768, “Peptide derivatives specific for a Plasmodium falciparum proteinase inhibit the human erythrocyte invasion by merozoites” (J Med Chem, 1991).

The test system of experiment [1] is Plasmodium falciparum. The experiment in a line: Relative rate of hydrolysis by Plasmodium falciparum 68 neutral proteinase. It counts as functional. Summed up: (§1)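 Pf 68 proteinase purified from FcR-3 schizonts, incubated with peptidyl-AEC substrates (0.5-2.0 mM) in 50 mM Tris-HCl pH 7.4, 30 min at 37 °C. Free AEC extracted into ethyl acetate, fluorescence read at ex 370/em 430 nm. A 10 μg/mL trypsin total-release digest served as reference. Km and rates from Lineweaver-Burk plots; Vrel is the rate relative to S-1.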

Experiment [2] relates to Plasmodium falciparum. In words: Substrate affinity for Plasmodium falciparum 68 neutral proteinase. In kind it is functional. The method in brief:
as §1

The test system of experiment [3] is Plasmodium falciparum. In words: Inhibitory activity against Plasmodium falciparum 68 neutral proteinase. In kind it is functional. Summed up: (§2)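 Purified Pf 68 proteinase (FcR-3 schizonts; chromatofocusing then gel filtration; 20 μL extract). Inhibitors at 0.005-1 mM preincubated with 0.19 mM GlcA-Val-Leu-Gly-Lys-AEC in 50 mM Tris-HCl pH 7.4, then 30 min at 37 °C. Released AEC extracted into ethyl acetate, fluorescence read at ex 370/em 430 nm. Enzyme-free control for each inhibitor. I50 read from the activity-versus-concentration plot.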

Experiment [4] relates to Plasmodium falciparum. The experiment in a line: Inhibitory activity against Plasmodium falciparum 68 neutral proteinase. In kind it is functional. To be noted: read-out: I50. Summed up: as §2
Experiment [5] has as its system Plasmodium falciparum. In words: In vitro inhibition of Plasmodium falciparum 68 neutral proteinase activity by reinvasion of red blood cells. In kind it is functional, organism-based. The method in brief: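 Synchronized schizonts (44-48 h) from a 4-h synchronized culture, collected by Plasmagel, added to washed healthy erythrocytes at 5% hematocrit to 4-5% parasitemia, with peptide in complete medium with 5% serum. Incubated 4-6 h in a candle jar. New rings counted on Giemsa smears (5000 RBC). Inhibition = 100 − (R/R0 × 100). IC50 from 6-h runs, 5% initial segmenters, triplicate.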

Experiment [6] has as its system Plasmodium falciparum. In words: Reaction velocity for Plasmodium falciparum 68 neutral proteinase. It counts as functional. The method in brief: as §1

Square brackets hold non-standard residues; d marks the D form. Peptide text beside a SMILES is read from it. * marks the point of attachment. NH(9-Et-carbazol-3-yl) = CCn1c2ccccc2c2cc(N*)ccc21; X1 = O=C(C(O)C(O)C(O)C(O)CO)*; Boc = CC(C)(C)OC(=O)*; Sar = CNCC(=O)O

`CCn1c2ccccc2c2cc(NC(=O)[C@H](CCCCN)NC(=O)CNC(=O)[C@@H](NC(=O)[C@@H](NC(=O)C(O)C(O)C(O)C(O)CO)C(C)C)[C@@H](C)O)ccc21` (some centres not stated) (X1-VTGK-{NH(9-Et-carbazol-3-yl)}) yielded a Vrel in the experiment on Plasmodium falciparum [1] of 26. Also, in the experiment with Plasmodium falciparum [2], the Km came out at 1250 µM.

On to `CCN(CC)C(=O)[C@H](CCCCN)NC(=O)CNC(=O)[C@H](CC(C)C)NC(=O)[C@@H](NC(=O)[C@H](O)[C@@H](O)[C@H](O)[C@H](O)CO)C(C)C`, for which the Ki in the experiment with Plasmodium falciparum [3] was > 2500 µM. Moreover, the IC50 is > 2000 µM in the experiment with Plasmodium falciparum [4] and > 10000 µM in the experiment on Plasmodium falciparum [5].

Consider `CC(C)C[C@H](NC(=O)[C@@H](NC(=O)[C@H](O)[C@@H](O)[C@H](O)[C@H](O)CO)C(C)C)C(=O)N(C)CC(=O)N[C@@H](CCCN=C(N)N)C(=O)N(C)CC(=O)O`, for which the Ki in the experiment with Plasmodium falciparum [3] was 2500 µM. The IC50 in the experiment with Plasmodium falciparum [4] was determined as 2000 µM.

With `CCNC(=O)[C@H](C)NC(=O)CNC(=O)[C@H](CC(C)C)NC(=O)[C@@H](NC(=O)[C@H](O)[C@@H](O)[C@H](O)[C@H](O)CO)C(C)C`, the Ki in the experiment with Plasmodium falciparum [3] was > 2500 µM. Besides, the IC50 is > 2000 µM with Plasmodium falciparum [4] and > 10000 µM with Plasmodium falciparum [5].

For `CCn1c2ccccc2c2cc(NC(=O)[C@H](CCCCN)NC(=O)CNC(=O)[C@H](CC(C)C)NC(=O)[C@@H](NC(=O)C(O)C(O)C(O)C(O)CO)C(C)C)ccc21` (some centres not stated) (X1-VLGK-{NH(9-Et-carbazol-3-yl)}), the Vrel with Plasmodium falciparum [1] worked out at 100. Besides, the Km in the experiment with Plasmodium falciparum [2] was 380 µM. In the experiment with Plasmodium falciparum [6], this compound gave a Vm of 35 uM ml-1.

As to `CCNC(=O)CNC(=O)[C@H](CCCN=C(N)N)NC(=O)[C@H](Cc1ccccc1)NC(=O)[C@H](CC(=O)O)NC(C)=O` (Ac-DFRG-NHEt), the Ki with Plasmodium falciparum [3] was > 2500 µM. Moreover, the IC50 with Plasmodium falciparum [5] was > 10000 µM.

`CC(C)C[C@H](NC(=O)[C@@H](NC(=O)[C@H](O)[C@@H](O)[C@H](O)[C@H](O)CO)C(C)C)C(=O)NCC(=O)N[C@@H](CCCN=C(N)N)C(=O)N(C)CC(=O)O`: the affinity in the experiment with Plasmodium falciparum [3] corresponds to a Ki of 1220 µM. Also, the IC50 in the experiment with Plasmodium falciparum [4] was 1000 µM.

As to `CCn1c2ccccc2c2cc(NC(=O)[C@H](CCCCN)NC(=O)CNC(=O)[C@H](COC(=O)c3ccccc3)NC(=O)C(O)C(O)C(O)C(O)CO)ccc21` (some centres not stated), the Vrel with Plasmodium falciparum [1] was <3. Besides, the Km with Plasmodium falciparum [2] was > 10000 µM.

The compound `CCn1c2ccccc2c2cc(NC(=O)[C@H](CCCCN)NC(=O)CN(C)C(=O)[C@H](CC(C)C)NC(=O)[C@@H](NC(=O)C(O)C(O)C(O)C(O)CO)C(C)C)ccc21` (some centres not stated) (X1-VL[Sar]K-{NH(9-Et-carbazol-3-yl)}) returned a Vrel in the experiment with Plasmodium falciparum [1] of 80. Further, the Km in the experiment with Plasmodium falciparum [2] worked out at 1670 µM.

`CCn1c2ccccc2c2cc(NC(=O)[C@H](CCCCN)NC(=O)CNC(=O)[C@H](CC(C)C)NC(=O)[C@H](CO)NC(=O)C(O)C(O)C(O)C(O)CO)ccc21` (some centres not stated) (X1-SLGK-{NH(9-Et-carbazol-3-yl)}): in the experiment with Plasmodium falciparum [1], the Vrel came out at 17. For the same compound, the Km with Plasmodium falciparum [2] turned out to be 1140 µM.

Compound `CCNC(=O)[C@H](CCCCN)NC(=O)CNC(=O)[C@H](CC(C)C)NC(=O)[C@@H](NC(=O)[C@H](O)[C@@H](O)[C@H](O)[C@H](O)CO)C(C)C` registered an inhibition constant Ki in the experiment with Plasmodium falciparum [3] of 480 µM. Besides, the IC50 with Plasmodium falciparum [4] stood at 470 µM; in the experiment on Plasmodium falciparum [5] it was 900 µM.

With `CC(C)C[C@H](NC(=O)[C@@H](NC(=O)[C@H](O)[C@@H](O)[C@H](O)[C@H](O)CO)C(C)C)C(=O)NCC(=O)N[C@@H](CCCCN)C(=O)O`, the Ki in the experiment on Plasmodium falciparum [3] is > 2500 µM. The IC50 in the experiment on Plasmodium falciparum [4] is > 2000 µM; in the experiment on Plasmodium falciparum [5], > 10000 µM.

In the case of `CCn1c2ccccc2c2cc(NC(=O)[C@H](CCCN=C(N)N)NC(=O)CNC(=O)[C@H](CC(C)C)NC(=O)[C@@H](NC(=O)C(O)C(O)C(O)C(O)CO)C(C)C)ccc21` (some centres not stated) (X1-VLGR-{NH(9-Et-carbazol-3-yl)}), the Vrel with Plasmodium falciparum [1] is given as 89. Further, the Km with Plasmodium falciparum [2] is 400 µM.

In turn, `CCn1c2ccccc2c2cc(NC(=O)[C@H](CCCCN)NC(=O)CNC(=O)[C@H](CC(C)C)NC(=O)[C@@H](NC(=O)C(O)C(O)C(O)C(O)CO)[C@@H](C)O)ccc21` (some centres not stated) (X1-TLGK-{NH(9-Et-carbazol-3-yl)}) came in with a Vrel in the experiment with Plasmodium falciparum [1] of 74. Moreover, the Km with Plasmodium falciparum [2] stood at 770 µM.

In the experiment on Plasmodium falciparum [1], `CCn1c2ccccc2c2cc(NC(=O)[C@H](CCCCN)NC(=O)CNC(=O)[C@H](CC(C)C)NC(=O)[C@@H](NC(=O)OC(C)(C)C)C(C)C)ccc21` (Boc-VLGK-{NH(9-Et-carbazol-3-yl)}) gave a Vrel of 11. Besides, the Km in the experiment on Plasmodium falciparum [2] was determined as 1140 µM.

In the case of `CCNC(=O)CNC(=O)[C@H](CCCN=C(N)N)NC(=O)[C@@H]1CCCN1C(=O)[C@H](CC(=O)O)NC(=O)OC(C)(C)C` (Boc-DPRG-NHEt), the Ki with Plasmodium falciparum [3] is > 2500 µM. The IC50 in the experiment with Plasmodium falciparum [4] is > 2000 µM.

Turning to `CCn1c2ccccc2c2cc(NC(=O)[C@H](CCCCN)NC(=O)CNC(=O)[C@H](CO)NC(=O)C(O)C(O)C(O)C(O)CO)ccc21` (some centres not stated), the Vrel in the experiment with Plasmodium falciparum [1] is recorded as 140. Also, the Michaelis-Menten constant (Km) in the experiment with Plasmodium falciparum [2] worked out at 730 µM.

On to `CC[C@H](C)[C@H](NC(=O)C(O)C(O)C(O)C(O)CO)C(=O)N[C@H](CNCC(=O)N[C@@H](CCCN=C(N)N)C(=O)Nc1ccc2c(c1)c1ccccc1n2CC)C(C)C` (some centres not stated), for which the Vrel with Plasmodium falciparum [1] came out at 3. For the same compound, the Km in the experiment on Plasmodium falciparum [2] was determined as 6250 µM.

In the case of `CCn1c2ccccc2c2cc(NC(=O)[C@H](CCCCN)NC(=O)CNC[C@H](CC(C)C)NC(=O)[C@H](N)C(C)C)ccc21`, in the experiment on Plasmodium falciparum [1], the Vrel is <3. In addition, the Km in the experiment on Plasmodium falciparum [2] is > 10000 µM.

`CCn1c2ccccc2c2cc(NC(=O)[C@H](CCCCN)NC(=O)[C@H](C)NC(=O)[C@H](C)NC(=O)[C@H](C)NC(=O)C(O)C(O)C(O)C(O)CO)ccc21` (some centres not stated) (X1-AAAK-{NH(9-Et-carbazol-3-yl)}) registered a Vrel in the experiment with Plasmodium falciparum [1] of 29. In addition, the Km in the experiment on Plasmodium falciparum [2] worked out at 5000 µM.

Regarding `CC(C)C[C@H](NC(=O)[C@@H](NC(=O)[C@H](O)[C@@H](O)[C@H](O)[C@H](O)CO)C(C)C)C(=O)NCC(=O)N[C@@H](CCCCN)C(=O)N(C)CC(=O)O`, in the experiment on Plasmodium falciparum [3], the affinity corresponds to a Ki of 250 µM. Moreover, the IC50 with Plasmodium falciparum [4] was found to be 320 µM.

With `CCn1c2ccccc2c2cc(NC(=O)[C@H](CCCN=C(N)N)NC(=O)CNC(=O)[C@H](CO)NC(=O)C(O)C(O)C(O)C(O)CO)ccc21` (some centres not stated), the Vrel in the experiment with Plasmodium falciparum [1] was <3. For the same compound, the Km with Plasmodium falciparum [2] is > 10000 µM.

In turn, `CC(C)C[C@H](NC(=O)[C@@H](NC(=O)[C@H](O)[C@@H](O)[C@H](O)[C@H](O)CO)C(C)C)C(=O)NCC(=O)N[C@@H](CCCCN)C(=O)NC(CO)CO` yielded a Ki in the experiment with Plasmodium falciparum [3] of 1460 µM. Moreover, the IC50 in the experiment with Plasmodium falciparum [4] was determined as 1500 µM.

Take `CC(C)C[C@H](NC(=O)[C@@H](NC(=O)[C@H](O)[C@@H](O)[C@H](O)[C@H](O)CO)C(C)C)C(=O)NCC(=O)N[C@@H](CCCCN)C(=O)N1CCC[C@H]1C(=O)O`: the Ki in the experiment on Plasmodium falciparum [3] is > 2500 µM. Moreover, the IC50 with Plasmodium falciparum [4] is > 2000 µM.

`CCn1c2ccccc2c2cc(NC(=O)[C@H](CCCCN)NC(=O)CNC[C@@H](NC(=O)C(O)C(O)C(O)C(O)CO)C(C)O)ccc21` (some centres not stated): in the experiment with Plasmodium falciparum [1], the Vrel amounted to 23. The Km with Plasmodium falciparum [2] was 5600 µM.

Turning to `CC[C@H](C)[C@H](NC(=O)C(O)C(O)C(O)C(O)CO)C(=O)N[C@H](C(=O)NCC(=O)N[C@@H](CCCCN)C(=O)Nc1ccc2c(c1)c1ccccc1n2CC)C(C)C` (some centres not stated) (X1-IVGK-{NH(9-Et-carbazol-3-yl)}), the Vrel in the experiment on Plasmodium falciparum [1] is on record as 43. In addition, in the experiment on Plasmodium falciparum [2], the Km turned out to be 950 µM.

The term Km denotes the concentration of substrate that gives half-maximal velocity. In general, Ki refers to the equilibrium dissociation constant of an inhibitor or competing ligand from its target. Higher therefore signals weaker binding.
